Activity calls are given as the source filed them. The calls are words filed in the database; no cut-off is given here.
What was measured:
Oryctolagus cuniculus [1] = assay: Pyrogenic activity in Chinchilla rabbit assessed as change in maximum body temperature at 100 nmol/kg, iv using micellar foemulation measured at 30 mins time intervals; format: toxicity, organism-based; details: in vivo, 0.5 h
Method in brief: (§1)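 Standard rabbit pyrogenicity test, three animals per group, iv or modified sc application of free (micellar) or liposomal formulations. Maximum temperature rise (+ΔTmax) summed per group; sum below 1.1 °C classed as nonpyrogenic. Temperature followed a further 24 h for delayed pyrogenicity.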

Oryctolagus cuniculus [2] = assay: Toxicity in Chinchilla rabbit assessed as weight loss at 100 nmol/kg, iv using micellar formulation measured up to 2 months post dose; format: organism-based; details: in vivo
Oryctolagus cuniculus [3] = assay: Toxicity in Chinchilla rabbit assessed as skin irritation at 100 nmol/kg, iv using micellar formulation measured up to 2 months post dose; format: organism-based; details: in vivo
[4] = molecular target: Nucleotide-binding oligomerization domain-containing protein 2 (Homo sapiens) (UniProt Q9HC29); assay: Agonist activity at human NOD2 receptor expressed in mouse Raw-Blue reporter cells at 10 uM after 48 hrs by SEAP reporter gene assay; format: cell-based
Method in brief: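 RAW 264.7-derived RAW-Blue cells carrying an NF-κB/AP-1-inducible SEAP reporter, exposed to compounds at 10 μM for 48 h. Colorimetric SEAP read-out at 650 nm. MDP serves as positive control. ANOVA with Dunnett's test versus untreated cells and versus MDP.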

[5] = molecular target: T1, Nucleotide-binding oligomerization domain-containing protein 1 (Homo sapiens) (UniProt Q9Y239); assay: Agonist activity at human NOD1 receptor expressed in HEK-Blue reporter cells at 10 uM after 48 hrs by SEAP reporter gene assay; format: cell-based
T1 sequence (whole entry): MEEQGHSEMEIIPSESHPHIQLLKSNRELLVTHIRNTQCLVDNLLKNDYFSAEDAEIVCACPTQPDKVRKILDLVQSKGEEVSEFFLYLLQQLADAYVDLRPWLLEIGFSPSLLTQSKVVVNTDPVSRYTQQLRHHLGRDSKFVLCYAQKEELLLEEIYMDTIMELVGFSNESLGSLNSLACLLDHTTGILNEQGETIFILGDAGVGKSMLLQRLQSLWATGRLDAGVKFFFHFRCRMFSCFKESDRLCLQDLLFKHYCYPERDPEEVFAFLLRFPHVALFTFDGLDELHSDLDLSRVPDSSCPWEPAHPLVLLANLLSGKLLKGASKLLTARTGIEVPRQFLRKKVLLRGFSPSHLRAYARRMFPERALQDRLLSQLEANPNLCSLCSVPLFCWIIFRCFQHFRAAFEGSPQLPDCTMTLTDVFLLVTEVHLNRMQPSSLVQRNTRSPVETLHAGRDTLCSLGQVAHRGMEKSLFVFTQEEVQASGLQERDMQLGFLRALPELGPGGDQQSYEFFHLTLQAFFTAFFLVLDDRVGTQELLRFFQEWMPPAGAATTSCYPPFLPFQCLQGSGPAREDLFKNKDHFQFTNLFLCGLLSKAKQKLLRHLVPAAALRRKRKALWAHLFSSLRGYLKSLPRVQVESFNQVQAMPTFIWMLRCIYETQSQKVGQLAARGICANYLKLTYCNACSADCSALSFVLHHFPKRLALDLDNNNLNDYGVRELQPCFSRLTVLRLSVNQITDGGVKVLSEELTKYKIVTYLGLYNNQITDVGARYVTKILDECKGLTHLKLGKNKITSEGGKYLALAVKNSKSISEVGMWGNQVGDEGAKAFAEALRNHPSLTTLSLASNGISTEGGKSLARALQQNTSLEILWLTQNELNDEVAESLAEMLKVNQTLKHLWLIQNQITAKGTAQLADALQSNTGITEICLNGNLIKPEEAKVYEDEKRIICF
Method in brief: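 HEK293 cells cotransfected with human NOD1 and an NF-κB/AP-1-inducible SEAP reporter, exposed to compounds at 10 μM for 48 h. SEAP is read at 650 nm with QUANTI-Blue. Diaminopimelic acid derivatives serve as NOD1 positive controls. Dunnett's test is used versus untreated cells.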

Mus musculus [6] = assay: Immuno-stimulatory activity in ICR mouse assessed as induction of GM-progenitor cell proliferation in serum at […], sc using liposomal formulation measured after 6 hrs; format: functional, organism-based
Method in brief: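 Female ICR mice, 3 months old, four per group, given liposomal preparations sc at 100 nmol per dose in 200 μL. Serum collected 6 h later and added to cultured granulocyte–monocyte progenitors. GM-CFU colonies counted, with serum-free cells as baseline. Dunnett's test is used versus the infusion-solution control.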

[7] = molecular target: NACHT, LRR and PYD domains-containing protein 3 (Homo sapiens, UniProt Q96P20); assay: Agonist activity at NLRP3 in human […] cells assessed as induction of LPS-induced IL-1beta secretion by HEK-Blue reporter cell based assay
Method in brief: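 THP1-Null cells stimulated with compounds; mature IL-1β released is detected with HEK-Blue IL-1β cells through SEAP reporter activity in the supernatant, read colorimetrically with QUANTI-Blue. ATP serves as positive standard. Untreated HEK-Blue IL-1β cells serve as negative control; comparison by ANOVA with Dunnett's test.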

[8] = Solubility of the compound in ethanol; format: physicochemical
[9] = Solubility of the compound in DMSO; format: physicochemical
[10] = Solubility of the compound in PBS; format: physicochemical; details: buffer
Oryctolagus cuniculus [11] = assay: Pyrogenic activity in New Zealand albino rabbit assessed as change in maximum body temperature at 100 nmol/kg, sc using liposomal formulation measured at 30 mins time intervals for 9 to 24 hrs (reference value: 0.2 degC); format: toxicity, organism-based; details: in vivo; method in brief: as §1
Oryctolagus cuniculus [12] = assay: Toxicity in Chinchilla rabbit assessed as necrosis at site of application at 100 nmol/kg, iv using micellar formulation measured up to 2 months post dose; format: organism-based; details: in vivo
Oryctolagus cuniculus [13] = assay: Toxicity in Chinchilla rabbit assessed as behavioral changes at 100 nmol/kg, iv using micellar formulation measured up to 2 months post dose; format: organism-based; details: in vivo
Oryctolagus cuniculus [14] = assay: Toxicity in New Zealand albino rabbit assessed as weight loss at 100 nmol/kg, sc using liposomal formulation measured up to 2 months post dose; format: organism-based; details: in vivo
Oryctolagus cuniculus [15] = assay: Toxicity in New Zealand albino rabbit assessed as skin irritation at 100 nmol/kg, sc using liposomal formulation measured up to 2 months post dose; format: organism-based; details: in vivo
Oryctolagus cuniculus [16] = assay: Toxicity in New Zealand albino rabbit assessed as necrosis at site of application at 100 nmol/kg, sc using liposomal formulation measured up to 2 months post dose; format: organism-based; details: in vivo
Oryctolagus cuniculus [17] = assay: Toxicity in New Zealand albino rabbit assessed as behavioral changes at 100 nmol/kg, sc using liposomal formulation measured up to 2 months post dose; format: organism-based; details: in vivo
[18] = molecular target: Nucleotide-binding oligomerization domain-containing protein 2 (Homo sapiens) (UniProt Q9HC29); assay: Agonist activity at human NOD2 receptor expressed in mouse Raw-Blue reporter cells at 10 uM after 48 hrs in presence of gefitinib by SEAP reporter gene assay; format: cell-based
[19] = molecular target: Nucleotide-binding oligomerization domain-containing protein 2 (Homo sapiens) (UniProt Q9HC29); assay: Agonist activity at human NOD2 receptor expressed in mouse Raw-Blue reporter cells at 10 uM after 24 hrs in presence of GSK717 by SEAP reporter gene assay
Mus musculus [20] = assay: Adjuvant activity in OspA immunized BALB/c mouse assessed as induction of total Ig antibody production administered id loaded in rOspA proteoliposomes measured 14 days after boost immunization by ELISA; format: functional
Method in brief: (§2)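 Female BALB/c mice, 6−8 weeks, five per group, immunized id with His-tagged rOspA (endotoxin below 2.5 EU/mg) on metallochelation liposomes (EPC/POPG/DOGS-NTA-Ni/adjuvant 71:19:5:5), 20 μg rOspA per dose; boost 14 days after prime. Pooled sera taken 14 days post-boost, run in duplicate by ELISA on 100 ng/well tag-free rOspA, diluted 1:1000–1:32000; reported as mean OD490 ± SD at 1:8000.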

Mus musculus [21] = assay: Adjuvant activity in OspA immunized BALB/c mouse assessed as induction of total IgG1 antibody production administered id loaded in rOspA proteoliposomes measured 14 days after boost immunization by ELISA; format: functional; method in brief: as §2
Mus musculus [22] = assay: Adjuvant activity in OspA immunized BALB/c mouse assessed as induction of total IgG2a antibody production administered id loaded in rOspA proteoliposomes measured 14 days after boost immunization by ELISA; format: functional; method in brief: as §2
Mus musculus [23] = assay: Toxicity in BALB/c mouse assessed as irritation at site of drug application administered id loaded in rOspA proteoliposomes; details: in vivo, other
Method in brief: (§3)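 Female BALB/c mice immunized id with rOspA metallochelation proteoliposomes carrying the adjuvant, prime and boost 14 days apart; injection sites inspected for irritation or local reactions.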

Mus musculus [24] = assay: Toxicity in BALB/c mouse assessed as local reactions at site of drug application administered id loaded in rOspA proteoliposomes; details: in vivo, other; method in brief: as §3
Oryctolagus cuniculus [25] = assay: Pyrogenic activity in New Zealand albino rabbit assessed as change in maximum body temperature at 25 ug/kg, sc using liposomal formulation measured at 30 mins time intervals for 9 to 24 hrs (reference value: 0.2 degC); format: organism-based; details: in vivo, 0.025 mg/kg

Nucleotide-binding oligomerization domain-containing protein 2 (Homo sapiens), sequence (Q9HC29 whole entry, the tested form may be a part): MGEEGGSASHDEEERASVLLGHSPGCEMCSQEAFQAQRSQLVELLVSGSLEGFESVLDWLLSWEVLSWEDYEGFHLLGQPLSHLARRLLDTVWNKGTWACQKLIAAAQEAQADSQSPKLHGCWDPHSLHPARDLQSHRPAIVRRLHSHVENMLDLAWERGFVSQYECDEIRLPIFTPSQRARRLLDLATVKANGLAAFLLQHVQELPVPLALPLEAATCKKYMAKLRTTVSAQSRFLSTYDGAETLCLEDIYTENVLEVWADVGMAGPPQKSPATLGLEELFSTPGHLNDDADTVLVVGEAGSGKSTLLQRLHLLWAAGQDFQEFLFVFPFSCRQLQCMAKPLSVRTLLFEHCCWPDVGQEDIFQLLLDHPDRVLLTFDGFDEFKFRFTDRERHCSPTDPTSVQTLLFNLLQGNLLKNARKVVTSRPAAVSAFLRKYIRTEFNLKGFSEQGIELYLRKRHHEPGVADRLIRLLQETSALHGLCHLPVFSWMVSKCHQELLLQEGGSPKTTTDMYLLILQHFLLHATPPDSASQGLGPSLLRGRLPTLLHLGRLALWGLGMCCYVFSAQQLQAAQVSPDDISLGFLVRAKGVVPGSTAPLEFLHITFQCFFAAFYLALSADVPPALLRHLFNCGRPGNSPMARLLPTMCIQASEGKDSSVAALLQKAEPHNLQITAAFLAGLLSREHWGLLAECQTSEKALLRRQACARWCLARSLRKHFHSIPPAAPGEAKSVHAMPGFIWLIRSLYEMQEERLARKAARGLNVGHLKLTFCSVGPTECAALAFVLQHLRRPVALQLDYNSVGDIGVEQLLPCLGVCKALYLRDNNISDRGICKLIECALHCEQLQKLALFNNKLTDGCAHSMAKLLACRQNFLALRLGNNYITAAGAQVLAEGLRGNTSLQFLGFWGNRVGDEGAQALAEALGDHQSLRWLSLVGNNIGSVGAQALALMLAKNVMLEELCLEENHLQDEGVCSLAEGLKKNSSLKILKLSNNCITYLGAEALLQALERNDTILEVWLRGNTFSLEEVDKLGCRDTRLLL
NACHT, LRR and PYD domains-containing protein 3, sequence (Q96P20 whole entry, the tested form may be a part): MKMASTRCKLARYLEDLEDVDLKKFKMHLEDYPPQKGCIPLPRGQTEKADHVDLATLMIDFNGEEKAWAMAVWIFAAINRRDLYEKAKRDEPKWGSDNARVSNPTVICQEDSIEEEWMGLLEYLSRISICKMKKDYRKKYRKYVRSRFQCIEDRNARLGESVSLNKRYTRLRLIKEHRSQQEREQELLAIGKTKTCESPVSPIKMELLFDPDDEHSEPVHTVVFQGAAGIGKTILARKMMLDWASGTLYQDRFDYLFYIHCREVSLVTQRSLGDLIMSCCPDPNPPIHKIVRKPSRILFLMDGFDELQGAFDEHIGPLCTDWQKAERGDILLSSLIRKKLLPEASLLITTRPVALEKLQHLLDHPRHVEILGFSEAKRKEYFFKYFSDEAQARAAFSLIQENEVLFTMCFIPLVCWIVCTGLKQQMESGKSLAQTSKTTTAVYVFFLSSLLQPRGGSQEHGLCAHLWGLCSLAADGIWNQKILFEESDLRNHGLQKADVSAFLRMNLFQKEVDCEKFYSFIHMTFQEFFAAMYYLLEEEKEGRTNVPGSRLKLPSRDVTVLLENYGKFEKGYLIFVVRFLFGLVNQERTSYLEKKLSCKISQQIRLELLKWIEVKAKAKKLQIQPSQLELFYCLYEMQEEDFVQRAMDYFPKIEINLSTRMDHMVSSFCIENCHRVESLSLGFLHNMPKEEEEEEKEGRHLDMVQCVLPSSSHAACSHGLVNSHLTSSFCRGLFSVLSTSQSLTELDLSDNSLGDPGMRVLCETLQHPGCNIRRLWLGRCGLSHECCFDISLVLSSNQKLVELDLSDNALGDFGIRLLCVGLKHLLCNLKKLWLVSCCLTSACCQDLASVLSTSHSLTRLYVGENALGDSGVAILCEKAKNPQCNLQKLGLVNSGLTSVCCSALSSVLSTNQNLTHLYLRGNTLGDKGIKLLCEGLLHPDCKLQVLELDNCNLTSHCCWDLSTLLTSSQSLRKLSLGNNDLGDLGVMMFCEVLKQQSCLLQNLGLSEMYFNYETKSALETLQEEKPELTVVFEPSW

| Compound | deltaT (Oryctolagus cuniculus [1]) [°C] | Activity (Oryctolagus cuniculus [2]) | Activity (Oryctolagus cuniculus [3]) | Activity [4] | Activity [5] | Activity (Mus musculus [6]) | Activity [7] | deltaT (Oryctolagus cuniculus [11]) [°C] | Activity (Oryctolagus cuniculus [12]) | Activity (Oryctolagus cuniculus [13]) | Activity (Oryctolagus cuniculus [14]) | Activity (Oryctolagus cuniculus [15]) | Activity (Oryctolagus cuniculus [16]) | Activity (Oryctolagus cuniculus [17]) | Activity [18] | Activity [19] | Activity (Mus musculus [20]) | Activity (Mus musculus [21]) | Activity (Mus musculus [23]) | Activity (Mus musculus [24]) | also measured |
| --- | --- | --- | --- | --- | --- | --- | --- | --- | --- | --- | --- | --- | --- | --- | --- | --- | --- | --- | --- | --- | --- |
| CCCCCCCCCCCCCCC(CCCCCCCCCCCCCC)C(=O)N[C@H]1[C@H](O[C@H]2[C@H](OCC(=O)N[C@@H](CC)C(=O)N[C@H](CCC(=O)O)C(N)=O)[C@@H](NC(C)=O)C(O)O[C@@H]2CO)O[C@H](CO)[C@@H](O)[C@@H]1O (some centres not stated) | 0.7 | Non-Toxic | Non-Toxic | Active | inactive | inactive | Active | 0.5 | Non-Toxic | Non-Toxic | Non-Toxic | Non-Toxic | Non-Toxic | Non-Toxic | inactive | inactive | – | – | – | – | solubility [8]: Insoluble; solubility [9]: Soluble; solubility [10]: Soluble |
| CCCCCCCCCCCCCCC(CCCCCCCCCCCCCC)C(=O)NCCCC[C@H](NC(=O)CC[C@@H](NC(=O)[C@H](CC)NC(=O)CO[C@H]1[C@H](O)[C@@H](CO)OC(O)[C@@H]1NC(C)=O)C(N)=O)C(=O)O (some centres not stated) | 0.7 | Non-Toxic | Non-Toxic | Active | inactive | Active | Active | 0.6 | Non-Toxic | Non-Toxic | Non-Toxic | Non-Toxic | Non-Toxic | Non-Toxic | inactive | inactive | Active | Active | Non-Toxic | Non-Toxic | Activity (Mus musculus [22]): Active |
| CC(=O)N[C@H]1C(O)O[C@H](CO)[C@@H](O)[C@@H]1O[C@H](C)C(=O)N[C@@H](C)C(=O)N[C@H](CCC(=O)O)C(N)=O (some centres not stated) [MURAMYL DIPEPTIDE] | 2.9 | – | – | Active | inactive | Active | Active | – | – | – | – | – | – | – | inactive | inactive | Active | Active | Non-Toxic | Non-Toxic | deltaT (Oryctolagus cuniculus [25]): 2.7 °C |
